The record followed here is ChEMBL document CHEMBL4373680, “Small antibacterial molecules highly active against drug-resistant Staphylococcus aureus” (Medchemcomm, 2019).

A value given as a limit tells only on which side of the number the result lay.

The subject of data set [1] is Staphylococcus aureus. In words: Bactericidal activity against metabolically inactive stationary phase of methicillin-resistant Staphylococcus aureus R3545 assessed as bacterial killing at 32 ug/ml incubated for 6 hrs followed by plating on agar plate for 24 hrs by visual counting analysis relative to control. The data set is classed as functional.
Data set [2] deals with Staphylococcus aureus. In words: Bactericidal activity against metabolically inactive stationary phase of methicillin-resistant Staphylococcus aureus ATCC 33591 assessed as bacterial killing at 32 ug/ml incubated for 6 hrs followed by plating on agar plate for 24 hrs by visual counting analysis relative to control. It counts as functional.
The subject of data set [3] is Staphylococcus aureus. As to the kind of experiment: Antibacterial activity against Staphylococcus aureus ATCC 33591 using compound preincubated with human 50% plasma for 3 hrs and measured after 24 hrs by tecan-plate reader analysis. The data set is classed as functional. The essentials:
(§1)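 Compound mixed 1:1 with human plasma, human serum or mouse liver homogenate (50%) and held 3 h at 37 °C. Saline and PBS incubations served as controls. Mixtures two-fold diluted (saline for plasma/serum, PBS for homogenate), then MRSA ATCC33591 (~10⁵ CFU/mL in MHB) added.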

Data set [4] relates to Staphylococcus aureus. In words: Induction of membrane permeabilization in Staphylococcus aureus R3545 assessed as increase in fluorescence intensity measured upto 28 mins by propidium iodide staining based fluorescence spectroscopic technique. The data set is classed as functional, organism-based. The essentials: (§2)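 Mid-log MRSA washed in 5 mM HEPES and resuspended in 1:1 HEPES (5 mM) and glucose (5 mM). Propidium iodide added at 10 µM final. Baseline fluorescence (ex 535/em 617 nm) read 4 min, compound in water added, read to 28 min. Water control; triplicates averaged.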

For data set [5], the system named is Staphylococcus aureus. In words: Induction of membrane depolarization in Staphylococcus aureus R3545 assessed as increase in fluorescence intensity measured upto 28 mins by DiSC3 staining based fluorescence spectroscopic technique. The data set is classed as functional, organism-based. In outline: (§3)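 Mid-log MRSA washed in 5 mM HEPES pH 7.4 and resuspended in 1:1:1 HEPES (5 mM), glucose (5 mM) and KCl (100 mM). Loaded with DiSC3(5) at 2 µM final, 30 min in the dark. Baseline fluorescence (ex 622/em 670 nm) read 4 min, compound added, monitored to 28 min. Water control; triplicates averaged.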

For data set [6], the system named is Staphylococcus aureus. As to the kind of experiment: Bactericidal activity against planktonic phase of methicillin-resistant Staphylococcus aureus ATCC 33591 assessed as log reduction in bacterial colony forming units at 16 ug/ml incubated for 6 hrs followed by plating on agar plate for 24 hrs by time-kill kinetic assay. The data set is classed as functional. The essentials:
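Time-kill: 6 h mid-log culture diluted to 10⁵ CFU/mL in MHB, incubated at 37 °C with compound at […]; 0.9% saline control. Aliquots at 1, 2, 4, 6, 8 and 12 h ten-fold diluted in saline, plated on NB agar 24 h at 37 °C; colonies counted, log scale.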

Data set [7] in a line: Ratio of EC50 for dog MDCK cells to MIC for vancomycin-resistant Staphylococcus aureus clinical isolate 1. The data set is classed as toxicity.
Data set [8] concerns Staphylococcus aureus. In words: Antibiofilm activity against Staphylococcus aureus ATCC 33591 assessed as reduction in biofilm biomass at 16 to 64 ug/ml incubated for 24 hrs followed by plating on agar plate for 24 hrs by crystal violet staining assay relative to control. It counts as functional. The essentials:
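Coverslip biofilms grown 24 h at 37 °C in nutrient broth with 1% glucose and 1% NaCl, then treated with compound for 24 h. PBS-washed and air-dried, stained with 0.1% w/v crystal violet for 5-10 min, washed, stain recovered in 95% ethanol, OD 522 nm read. Two experiments, mean with standard deviation.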

Data set [9] has as its system Staphylococcus aureus. In words: Induction of membrane depolarization in Staphylococcus aureus ATCC 33591 assessed as increase in fluorescence intensity measured upto 28 mins by DiSC3 staining based fluorescence spectroscopic technique. It counts as functional, organism-based. In outline:
as §3

Data set [10] relates to Staphylococcus aureus. As to the kind of experiment: Antibacterial activity against Staphylococcus aureus ATCC 33591 using compound preincubated with mouse 50% liver homogenate for 3 hrs and measured after 24 hrs by tecan-plate reader analysis. The following applies: ATCC 33591, Liver. It counts as functional. The essentials:
as §1

For data set [11], the system named is Staphylococcus aureus. As to the kind of experiment: Induction of membrane permeabilization in Staphylococcus aureus ATCC 33591 assessed as increase in fluorescence intensity measured upto 28 mins by propidium iodide staining based fluorescence spectroscopic technique. The data set is classed as functional, organism-based. In outline:
as §2

Data set [12] is described as follows: Hemolytic activity in human erythrocytes after 1 hr. The data set is classed as ADME, cell-based, Erythrocyte. The essentials:
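Heparinized donor blood. Erythrocytes washed three times in PBS and resuspended to 5 vol%, then mixed 3:1 with compound serially diluted in water. Incubated 1 h at 37 °C and centrifuged. Supernatant A540 read; % hemolysis relative to water and 0.1 vol% Triton-X controls.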

Data set [13] can be described thus: Ratio of EC50 for human A549 cells to MIC for vancomycin-resistant Staphylococcus aureus clinical isolate 1. The data set is classed as toxicity.
The nature of data set [14]: Ratio of EC50 for human A549 cells to MIC for vancomycin-resistant Staphylococcus aureus clinical isolate 2. The data set is classed as toxicity.
For data set [15], the system named is Staphylococcus aureus. As to the kind of experiment: Antibacterial activity against methicillin-resistant Staphylococcus aureus R3889 clinical isolate after 24 hrs by tecan plate reader analysis. The data set is classed as functional. The following applies: R3889, 24 h. In outline: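 Colony grown 24 h on NB agar at 37 °C, then 6 h in nutrient broth to mid-log (10⁸ CFU/mL by drop plating), diluted to 10⁵ CFU/mL in Mueller Hinton broth; added 9:1 to two-fold serial compound dilutions in MHB. Incubated 24 h, 37 °C; OD600 read. Triplicate per concentration, experiment run twice; MIC taken from the range of triplicate OD values.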

Data set [16] relates to Staphylococcus aureus. As to the kind of experiment: Bactericidal activity against metabolically inactive stationary phase methicillin-resistant Staphylococcus aureus ATCC 33591 assessed as log reduction in bacterial colony forming units at 32 ug/ml incubated for 6 hrs followed by plating on agar plate for 24 hrs by visual counting analysis. It counts as functional.
Data set [17] has as its system Staphylococcus aureus. In words: Antibiofilm activity against Staphylococcus aureus R3545 assessed as bacterial cell viability by measuring log reduction in bacterial colony forming units at 16 ug/ml incubated for 24 hrs followed by plating on agar plate for 24 hrs. It counts as functional. In outline:
(§4)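 Mid-log MRSA diluted to 10⁵ CFU/mL in nutrient broth with 1% glucose and 1% NaCl. Biofilms grown on glass coverslips 24 h at 37 °C, static. PBS-washed biofilms treated with compound in biofilm medium 24 h at 37 °C, static; medium-only control. Cells detached with trypsin-EDTA (1:4 in saline) for 15 min, ten-fold diluted, plated on NB agar 24 h; viable counts compared with untreated.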

Data set [18] relates to Staphylococcus aureus. As to the kind of experiment: Antibiofilm activity against Staphylococcus aureus ATCC 33591 assessed as bacterial cell viability by measuring log reduction in bacterial colony forming units at 16 ug/ml incubated for 24 hrs followed by plating on agar plate for 24 hrs. The data set is classed as functional. The essentials:
as §4

For another data set, the system named is Pseudomonas aeruginosa. As to the kind of experiment: Antibacterial activity against Pseudomonas aeruginosa MTCC 424 after 24 hrs by tecan plate reader analysis. The data set is classed as functional. The following applies: MTCC 424, 24 h. In outline:
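Broth microdilution MIC. Glycerol stocks grown on MacConkey agar 24 h at 37 °C, then a single colony in nutrient broth 6 h to mid-log (~10⁸ CFU/mL). Cells diluted to 10⁵ CFU/mL in Mueller Hinton broth and added to two-fold compound dilutions. Incubated 24 h at 37 °C, OD600 read. Triplicate wells, experiment run twice.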

In the next data set the test system is MDCK. As to the kind of experiment: Cytotoxicity against dog MDCK cells up to 128 ug/ml after 24 hrs by alamar blue assay. It counts as cell-based, Canis lupus familiaris. The essentials: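 About 10⁴ cells/well in DMEM with 10% FBS. Medium replaced with two-fold compound dilutions and incubated 24 h at 37 °C, 5% CO₂. Alamar Blue added for a further 4 h, absorbance 570 nm (600 nm reference). Viability normalized to untreated and 0.1% Triton-X wells. Triplicates; sigmoidal fit gives the 50% viability concentration.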

Regarding `CCCCCCNC(=O)C[N+](C)(CCO)CCCCCCCCCCCC[N+](C)(CCO)CC(=O)NCCCCCC.O=C([O-])C(F)(F)F.O=C([O-])C(F)(F)F` (stereo not given), the Activity in the data set with Staphylococcus aureus [1] is more than 99%; in the data set with Staphylococcus aureus [2], more than 99%; with Staphylococcus aureus [4], “Dose-dependent effect”; in the data set with Staphylococcus aureus [5], “Dose-dependent effect”; in the data set with Staphylococcus aureus [6], more than 2 log10CFU/ml; in the data set on Staphylococcus aureus [9], “Dose-dependent effect”. Further, the Activity entry is “Dose-dependent effect” in the data set with Staphylococcus aureus [11]; 2.05 log10CFU/ml in the data set on Staphylococcus aureus [16]; more than 4 log10CFU/ml in the data set with Staphylococcus aureus [17]; more than 4 log10CFU/ml with Staphylococcus aureus [18]; “Non-Toxic” in the data set on MDCK. Further, the MIC is 4 µg/mL against Staphylococcus aureus [3], 4 µg/mL against Staphylococcus aureus [10], 1 to 2 µg/mL against Staphylococcus aureus [15] and 128 µg/mL against Pseudomonas aeruginosa. Besides, the selectivity ratio in [7], in data set [13] and in [14] was 94 to 97 each time. The “inhibition (INH)” value with Staphylococcus aureus [8] is recorded as 60%. For the same compound, the HC50 at 1 h in [12] came to 577 µg/mL.
